Assay results as given in ChEMBL document CHEMBL2375307, “Synthesis and identification of β-aryloxyquinoline based diversely fluorine substituted N-aryl quinolone derivatives as a new class of antimicrobial, antituberculosis and antioxidant agents” (Eur J Med Chem, 2013).
Converted amounts (≈) assume the structure as drawn.

Assays:
[1] = system: Mycobacterium tuberculosis; test: Antitubercular activity against Mycobacterium tuberculosis H37Rv assessed as growth inhibition after 12 to 28 days by Lowenstein-Jensen method; format: functional
Procedure, shortened: (§1)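 Modified Lowenstein-Jensen method. Compound at 250 in DMSO added to liquid L-J medium, then sterilized by inspissation and incubated 24 h at 37 °C. Streaked with H37Rv harvested in 0.85% saline (5 × 10⁴ bacilli/tube) and incubated at 37 °C. Colonies read at 12, 22 and 28 days versus drug-free control; no colonies or <20 colonies scored as inhibition.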

[2] = Toxicity in brine shrimps cysts assessed as mortality at 5 ug/ml after 24 hrs relative to control; format: organism-based; conditions: artemia, in vivo
[3] = Toxicity in brine shrimps cysts assessed as mortality at 20 ug/mL after 24 hrs relative to control; format: organism-based; conditions: artemia, in vivo
Salmonella typhi = test: Antibacterial activity against Salmonella typhi MTCC 98 assessed as growth inhibition after overnight incubation by NCCLS broth microdilution method; format: functional, Salmonella enterica subsp. enterica serovar Typhi; conditions: Salmonella enterica
Streptococcus pneumoniae = test: Antibacterial activity against Streptococcus pneumoniae MTCC 1936 assessed as growth inhibition after overnight incubation by NCCLS broth microdilution method; format: functional
Procedure, shortened: (§2)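 Broth microdilution per NCCLS in Mueller Hinton broth, compounds diluted in DMSO. Primary screen at 500, 250 and 200 µg/mL; actives retested at 100, 62.5, 50, 25 and 12.5 µg/mL. Tubes incubated overnight at 37 °C. […] Non-growing tubes subcultured overnight at 37 °C to judge bacteriostatic versus bactericidal action.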

[4] = system: Mycobacterium tuberculosis; test: Antitubercular activity against Mycobacterium tuberculosis H37Rv assessed as growth inhibition at 250 ug/mL after 12 to 28 days by Lowenstein-Jensen method relative to control; format: functional; conditions: read-out: GI; procedure, shortened: as §1
Bacillus subtilis = test: Antibacterial activity against Bacillus subtilis MTCC 441 assessed as growth inhibition after overnight incubation by NCCLS broth microdilution method; format: functional; procedure, shortened: as §2
Clostridium tetani = test: Antibacterial activity against Clostridium tetani MTCC 449 assessed as growth inhibition after overnight incubation by NCCLS broth microdilution method; format: functional
Vibrio cholerae = test: Antibacterial activity against Vibrio cholerae MTCC 3906 assessed as growth inhibition after overnight incubation by NCCLS broth microdilution method; format: functional
[5] = Toxicity in brine shrimps cysts assessed as mortality at 50 ug/mL after 24 hrs relative to control; format: organism-based; conditions: artemia, in vivo
Candida albicans = test: Antifungal activity against Candida albicans MTCC 227 assessed as growth inhibition after overnight incubation by NCCLS broth microdilution method; format: functional; procedure, shortened: as §2
[6] = Antioxidant activity of the compound assessed as ascorbic acid equivalent of ferric tripyridyl triazine reducing activity at 200 ug/mL after 15 mins by FRAP assay; format: functional
Procedure, shortened: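 FRAP, modified Benzie and Strain method. Fe(III)-TPTZ reagent made with TPTZ in 40 mM HCl, FeCl3 solution and acetate buffer pH 3.6. 200 µL sample solution mixed with 3 mL reagent and held 15 min at 37 °C. Fe(II)-TPTZ read at 593 nm against an ascorbic acid standard, expressed as ascorbic acid equivalents (mmol/100 g compound).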

[7] = Toxicity in brine shrimps cysts assessed as mortality at 40 ug/mL after 24 hrs relative to control; format: organism-based; conditions: artemia, in vivo
[8] = Toxicity in brine shrimps cysts assessed as mortality after 24 hrs relative to control; format: organism-based; conditions: artemia, in vivo
Escherichia coli = test: Antibacterial activity against Escherichia coli MTCC 443 assessed as growth inhibition after overnight incubation by NCCLS broth microdilution method; format: functional; procedure, shortened: as §2
[9] = Toxicity in brine shrimps cysts assessed as mortality at 10 ug/mL after 24 hrs relative to control; format: organism-based; conditions: artemia, in vivo
[10] = Toxicity in brine shrimps cysts assessed as mortality at 30 ug/mL after 24 hrs relative to control; format: organism-based; conditions: artemia, in vivo
Aspergillus fumigatus = test: Antifungal activity against Aspergillus fumigatus MTCC 3008 assessed as growth inhibition after overnight incubation by NCCLS broth microdilution method; format: functional; procedure, shortened: as §2

| Compound | MIC [1] [µg/mL] | mortality at 24 h, 5 ug/ml [2] [%] | mortality at 24 h, 20 ug/mL [3] [%] | MIC (Salmonella typhi) [µg/mL] | MIC (Streptococcus pneumoniae) [µg/mL] | inhibition of growth at 250 µg/mL [4] [%] | MIC (Bacillus subtilis) [µg/mL] | MIC (Clostridium tetani) [µg/mL] | MIC (Vibrio cholerae) [µg/mL] | mortality at 24 h, 50 ug/mL [5] [%] | MIC (Candida albicans) [µg/mL] | Activity [6] [equiv] | mortality at 24 h, 40 ug/mL [7] [%] | LC50 at 24 h [8] [µg/mL] | MIC (Escherichia coli) [µg/mL] | mortality at 24 h, 10 ug/mL [9] [%] | mortality at 24 h, 30 ug/mL [10] [%] | MIC (Aspergillus fumigatus) [µg/mL] |
| --- | --- | --- | --- | --- | --- | --- | --- | --- | --- | --- | --- | --- | --- | --- | --- | --- | --- | --- |
| N#CC1=C(N)N(c2ccc(F)c(F)c2)C2=C(C(=O)CCC2)C1c1cc2cc(Cl)ccc2nc1Oc1ccc(C#N)cc1 (centres undefined) | 100 (≈ 172 µM) | 20 | 60 | 250 (≈ 431 µM) | 200 (≈ 345 µM) | 95 | 125 (≈ 216 µM) | 200 (≈ 345 µM) | 100 (≈ 172 µM) | 90 | 1000 (≈ 1720 µM) | 2.97 | 80 | 14.1 (≈ 24.3 µM) | 200 (≈ 345 µM) | 40 | 70 | > 1000 |
| Cc1ccc2nc(Oc3ccc(C#N)cc3)c(C3C(C#N)=C(N)N(c4cc(F)ccc4F)C4=C3C(=O)CC(C)(C)C4)cc2c1 (centres undefined) | 62.5 (≈ 106 µM) | 0 | 20 | 200 (≈ 340 µM) | 100 (≈ 170 µM) | 99 | 200 (≈ 340 µM) | 100 (≈ 170 µM) | 25 (≈ 42.5 µM) | 80 | > 1000 | 13.9 | 70 | 27.5 (≈ 46.8 µM) | 62.5 (≈ 106 µM) | 10 | 50 | > 1000 |
| NNC(=O)c1ccncc1 [ISONIAZID] | 0.2 (≈ 1.46 µM) | – | – | – | – | 99 | – | – | – | – | – | – | – | – | – | – | – | – |
| Cc1ccc2nc(Oc3ccc(C#N)cc3)c(C3C(C#N)=C(N)N(c4cccc(C(F)(F)F)c4)C4=C3C(=O)CC(C)(C)C4)cc2c1 (centres undefined) | 125 (≈ 202 µM) | 10 | 50 | 100 (≈ 161 µM) | 125 (≈ 202 µM) | 93 | 100 (≈ 161 µM) | 250 (≈ 403 µM) | 125 (≈ 202 µM) | 90 | > 1000 | 339 | 80 | 17.1 (≈ 27.7 µM) | 100 (≈ 161 µM) | 30 | 70 | 1000 (≈ 1610 µM) |
| CC1(C)CC(=O)C2=C(C1)N(c1cccc(C(F)(F)F)c1)C(N)=C(C#N)C2c1cc2cc(Cl)ccc2nc1Oc1ccc(C#N)cc1 (centres undefined) | 62.5 (≈ 97.6 µM) | 10 | 40 | 125 (≈ 195 µM) | 125 (≈ 195 µM) | 98 | 250 (≈ 391 µM) | 250 (≈ 391 µM) | 100 (≈ 156 µM) | 80 | > 1000 | 7.13 | 70 | 23.3 (≈ 36.5 µM) | 125 (≈ 195 µM) | 20 | 50 | 1000 (≈ 1560 µM) |
| N#CC1=C(N)N(c2cccc(C(F)(F)F)c2)C2=C(C(=O)CCC2)C1c1cc2cc(Cl)ccc2nc1Oc1ccc(C#N)cc1 (centres undefined) | 25 (≈ 40.8 µM) | 0 | 20 | 200 (≈ 327 µM) | 62.5 (≈ 102 µM) | 99 | 200 (≈ 327 µM) | 200 (≈ 327 µM) | 62.5 (≈ 102 µM) | 70 | 1000 (≈ 1630 µM) | 5.15 | 50 | 37.8 (≈ 61.7 µM) | 250 (≈ 408 µM) | 10 | 40 | 1000 (≈ 1630 µM) |
| CO[C@H]1/C=C/O[C@@]2(C)Oc3c(C)c(O)c4c(O)c(c(/C=N/N5CCN(C)CC5)c(O)c4c3C2=O)NC(=O)/C(C)=C\C=C\[C@H](C)[C@H](O)[C@@H](C)[C@@H](O)[C@@H](C)[C@H](OC(C)=O)[C@@H]1C [RIFAMPIN] | 40 (≈ 48.6 µM) | – | – | – | – | 98 | – | – | – | – | – | – | – | – | – | – | – | – |
| COc1ccc2nc(Oc3ccc(C#N)cc3)c(C=O)cc2c1 | – | – | – | 100 (≈ 329 µM) | 200 (≈ 657 µM) | 11 | 250 (≈ 822 µM) | 200 (≈ 657 µM) | 250 (≈ 822 µM) | – | 1000 (≈ 3290 µM) | 47 | – | – | 250 (≈ 822 µM) | – | – | 1000 (≈ 3290 µM) |
| Cc1ccc2nc(Oc3ccc(C#N)cc3)c(C3C(C#N)=C(N)N(c4ccc(F)c(F)c4)C4=C3C(=O)CC(C)(C)C4)cc2c1 (centres undefined) | – | – | – | 250 (≈ 425 µM) | 200 (≈ 340 µM) | 32 | 250 (≈ 425 µM) | 250 (≈ 425 µM) | 250 (≈ 425 µM) | – | > 1000 | 122 | – | – | 200 (≈ 340 µM) | – | – | 1000 (≈ 1700 µM) |
| CC1(C)CC(=O)C2=C(C1)N(c1cc(F)ccc1F)C(N)=C(C#N)C2c1cc2cc(Cl)ccc2nc1Oc1ccc(C#N)cc1 (centres undefined) | – | – | – | 125 (≈ 206 µM) | 250 (≈ 411 µM) | 87 | 100 (≈ 164 µM) | 125 (≈ 206 µM) | 250 (≈ 411 µM) | – | 1000 (≈ 1640 µM) | 2.17 | – | – | 250 (≈ 411 µM) | – | – | > 1000 |
